Reference: ChEMBL document CHEMBL1125192, “Analogues of the 5-HT1A serotonin antagonist 1-(2-methoxyphenyl)-4-[4-(2-phthalimido)butyl]piperazine with reduced alpha 1-adrenergic affinity” (J Med Chem, 1991)

Assays:
[1] = target: T1, Adrenergic receptor alpha-1 (Rattus norvegicus, UniProt P15823+P23944+P43140); test: Binding affinity towards alpha-1 adrenergic receptor of rat frontal cortex using [3H]- WB- 4101 as a radioligand; assay type: tissue-based
T1 sequence (P15823 whole entry): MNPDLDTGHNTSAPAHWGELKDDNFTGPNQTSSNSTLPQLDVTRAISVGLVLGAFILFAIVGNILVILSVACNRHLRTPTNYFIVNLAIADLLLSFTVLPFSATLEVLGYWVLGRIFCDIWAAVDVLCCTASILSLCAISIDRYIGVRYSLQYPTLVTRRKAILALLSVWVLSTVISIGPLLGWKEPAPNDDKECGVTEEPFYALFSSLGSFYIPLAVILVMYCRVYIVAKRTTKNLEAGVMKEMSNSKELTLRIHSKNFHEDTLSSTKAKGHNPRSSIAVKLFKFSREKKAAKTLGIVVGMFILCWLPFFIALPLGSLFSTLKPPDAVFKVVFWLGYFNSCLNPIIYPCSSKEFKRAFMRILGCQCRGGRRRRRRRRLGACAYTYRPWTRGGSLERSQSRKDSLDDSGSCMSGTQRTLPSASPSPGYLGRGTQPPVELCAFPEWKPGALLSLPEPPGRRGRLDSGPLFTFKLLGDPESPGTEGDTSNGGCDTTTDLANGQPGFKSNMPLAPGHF
T1 sequence (P23944 whole entry): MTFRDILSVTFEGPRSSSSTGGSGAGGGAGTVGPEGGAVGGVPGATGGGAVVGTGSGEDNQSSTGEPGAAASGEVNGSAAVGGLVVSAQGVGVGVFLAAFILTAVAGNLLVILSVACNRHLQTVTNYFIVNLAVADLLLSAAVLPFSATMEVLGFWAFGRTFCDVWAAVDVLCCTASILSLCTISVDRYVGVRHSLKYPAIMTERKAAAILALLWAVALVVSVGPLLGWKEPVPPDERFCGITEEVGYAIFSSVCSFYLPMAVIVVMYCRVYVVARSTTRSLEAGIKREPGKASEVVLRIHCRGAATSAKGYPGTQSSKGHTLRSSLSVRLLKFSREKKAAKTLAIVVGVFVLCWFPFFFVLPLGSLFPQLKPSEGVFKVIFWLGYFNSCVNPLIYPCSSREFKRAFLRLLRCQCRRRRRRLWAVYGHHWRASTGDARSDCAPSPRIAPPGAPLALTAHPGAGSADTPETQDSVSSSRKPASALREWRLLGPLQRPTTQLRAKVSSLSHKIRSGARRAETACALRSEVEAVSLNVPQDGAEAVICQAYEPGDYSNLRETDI
T1 sequence (P43140 whole entry): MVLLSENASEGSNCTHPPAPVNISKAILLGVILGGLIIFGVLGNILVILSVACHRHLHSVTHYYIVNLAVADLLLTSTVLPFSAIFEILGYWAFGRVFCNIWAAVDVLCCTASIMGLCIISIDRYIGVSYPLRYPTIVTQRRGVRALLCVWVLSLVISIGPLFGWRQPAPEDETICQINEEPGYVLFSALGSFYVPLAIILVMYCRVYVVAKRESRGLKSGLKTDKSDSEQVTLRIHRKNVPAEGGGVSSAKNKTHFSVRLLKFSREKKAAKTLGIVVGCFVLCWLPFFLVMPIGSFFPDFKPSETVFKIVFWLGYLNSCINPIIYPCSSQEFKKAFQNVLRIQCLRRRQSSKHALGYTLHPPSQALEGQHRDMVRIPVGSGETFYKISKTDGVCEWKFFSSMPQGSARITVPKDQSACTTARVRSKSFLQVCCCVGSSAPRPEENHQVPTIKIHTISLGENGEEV

[2] = target: Serotonin 1a (5-HT1a) receptor/Adrenergic receptor alpha-1 (Rattus norvegicus) (UniProt P15823+P23944+P43140+P19327); test: Ratio of Ki value for alpha-1 receptor to that of 5-HT1A receptor; assay type: protein assay
Method in brief: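 Ratio of two radioligand binding Ki values. 5-HT1A binding used 0.1 nM [3H]-8-OH-DPAT with rat hippocampal homogenate (6 mg), and 10 μM 8-OH-DPAT defined nonspecific binding. α1-adrenergic binding used 1.0 nM [3H]WB4101 plus 100 nM 8-OH-DPAT with rat frontal cortex (10 mg), and 1 μM prazosin defined nonspecific binding.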

[3] = target: T2, 5-hydroxytryptamine receptor 1A (Rattus norvegicus, UniProt P19327); test: Binding affinity towards 5-hydroxytryptamine 1A receptor of rat hippocampus using [3H]-8-hydroxy-2-(di-n-propylamine) tetralin (8-OH-DPAT) as a radioligand; assay type: tissue-based
T2 sequence (P19327 whole entry): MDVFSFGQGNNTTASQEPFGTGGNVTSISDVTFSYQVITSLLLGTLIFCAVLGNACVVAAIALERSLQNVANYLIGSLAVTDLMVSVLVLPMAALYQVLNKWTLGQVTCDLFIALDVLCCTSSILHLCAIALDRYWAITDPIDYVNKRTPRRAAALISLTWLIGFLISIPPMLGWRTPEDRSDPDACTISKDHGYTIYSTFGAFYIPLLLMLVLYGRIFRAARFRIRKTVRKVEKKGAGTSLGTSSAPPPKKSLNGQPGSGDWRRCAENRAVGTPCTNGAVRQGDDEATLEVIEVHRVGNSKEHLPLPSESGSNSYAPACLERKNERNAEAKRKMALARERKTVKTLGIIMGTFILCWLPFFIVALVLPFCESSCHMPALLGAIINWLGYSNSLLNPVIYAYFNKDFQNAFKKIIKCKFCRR

[4] = target: Serotonin 2 (5-HT2) receptor (Rattus norvegicus, UniProt P30994+P08909+P14842); test: Binding affinity towards 5-hydroxytryptamine 2 receptor using [3H]DOB as; assay type: protein assay
Method in brief: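 [3H]DOB at 0.4 nM on 15 mg homogenized rat frontal cortex; nonspecific binding set with 1 μM cinanserin.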

[5] = target: 5-hydroxytryptamine receptor 1B (Rattus norvegicus, UniProt P28564); test: Binding affinity towards 5-hydroxytryptamine 1B receptor using [3H]5-HT as radioligand
[6] = target: T3, 5-hydroxytryptamine receptor 2C (Rattus norvegicus, UniProt P08909); test: Binding affinity towards 5-hydroxytryptamine 1C receptor using [3H]mesulergine as radioligand
T3 sequence (P08909 whole entry): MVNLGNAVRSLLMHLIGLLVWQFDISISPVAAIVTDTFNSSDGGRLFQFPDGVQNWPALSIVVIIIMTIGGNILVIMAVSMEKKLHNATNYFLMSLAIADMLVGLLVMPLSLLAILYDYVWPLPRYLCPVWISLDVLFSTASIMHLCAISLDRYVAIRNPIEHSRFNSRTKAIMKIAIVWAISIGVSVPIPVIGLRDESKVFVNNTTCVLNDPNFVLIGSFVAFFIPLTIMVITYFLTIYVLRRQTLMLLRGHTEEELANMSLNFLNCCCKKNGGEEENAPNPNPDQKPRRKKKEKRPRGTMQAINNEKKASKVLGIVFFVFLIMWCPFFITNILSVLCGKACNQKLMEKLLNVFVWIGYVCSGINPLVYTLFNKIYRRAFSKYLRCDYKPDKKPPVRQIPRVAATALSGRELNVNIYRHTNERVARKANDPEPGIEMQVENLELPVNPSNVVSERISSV
Method in brief: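 Homogenized rat frontal cortex (10 mg) with 1.0 nM [3H]mesulergine plus 10 nM spiperone; 10 μM 5-HT defined nonspecific binding.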

[7] = target: D(1A) dopamine receptor (Rattus norvegicus, UniProt P18901); test: Binding affinity towards Dopamine receptor D1 using [3H]SCH-23390 as radioligand
Method in brief: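 Homogenized rat striatum (2 mg), 1 nM [3H]SCH-23390 with 20 nM ketanserin added; 1 μM SCH-23390 defined nonspecific binding.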

[8] = target: Adrenergic receptor beta (Rattus norvegicus, UniProt P18090+P10608+P26255); test: Binding affinity towards beta adrenergic receptor using [3H]DHA as radioligand; assay type: protein assay
Method in brief: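 Homogenized rat frontal cortex (5 mg) labelled with 1 nM [3H]DHA; 1 μM propranolol for nonspecific binding.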

[9] = target: D(2) dopamine receptor (Bos taurus, UniProt P20288); test: Binding affinity towards D2-dopaminergic receptor using [3H]NMSP as radioligand
Method in brief: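 Calf caudate (2 mg) with 1 nM [3H]NMSP in 140 mM NaCl; nonspecific binding defined by 10 μM sulpiride.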

D(1A) dopamine receptor, sequence (P18901 whole entry): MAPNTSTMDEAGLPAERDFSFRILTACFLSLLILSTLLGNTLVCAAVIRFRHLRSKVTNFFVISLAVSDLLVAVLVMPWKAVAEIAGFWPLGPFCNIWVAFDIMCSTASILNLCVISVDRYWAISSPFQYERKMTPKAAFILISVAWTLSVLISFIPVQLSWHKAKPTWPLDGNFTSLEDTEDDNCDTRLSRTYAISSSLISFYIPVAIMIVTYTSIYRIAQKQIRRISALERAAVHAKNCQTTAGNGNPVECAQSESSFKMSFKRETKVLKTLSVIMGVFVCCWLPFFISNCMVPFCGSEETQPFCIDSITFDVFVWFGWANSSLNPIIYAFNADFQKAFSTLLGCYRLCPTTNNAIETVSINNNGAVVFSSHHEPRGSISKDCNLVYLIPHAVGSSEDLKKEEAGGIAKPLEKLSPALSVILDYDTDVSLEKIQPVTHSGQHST
5-hydroxytryptamine receptor 1B, sequence (P28564 whole entry): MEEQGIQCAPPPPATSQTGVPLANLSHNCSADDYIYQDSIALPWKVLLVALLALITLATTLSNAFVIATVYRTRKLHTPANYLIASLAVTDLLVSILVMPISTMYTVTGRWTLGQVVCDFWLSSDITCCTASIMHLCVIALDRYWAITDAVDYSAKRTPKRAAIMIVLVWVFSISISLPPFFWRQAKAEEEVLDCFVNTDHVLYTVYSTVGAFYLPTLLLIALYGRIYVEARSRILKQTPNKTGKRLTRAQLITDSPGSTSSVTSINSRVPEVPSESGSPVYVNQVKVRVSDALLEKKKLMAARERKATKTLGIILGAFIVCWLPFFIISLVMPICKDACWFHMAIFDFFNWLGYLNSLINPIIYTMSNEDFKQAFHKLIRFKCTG
D(2) dopamine receptor, sequence (P20288 whole entry): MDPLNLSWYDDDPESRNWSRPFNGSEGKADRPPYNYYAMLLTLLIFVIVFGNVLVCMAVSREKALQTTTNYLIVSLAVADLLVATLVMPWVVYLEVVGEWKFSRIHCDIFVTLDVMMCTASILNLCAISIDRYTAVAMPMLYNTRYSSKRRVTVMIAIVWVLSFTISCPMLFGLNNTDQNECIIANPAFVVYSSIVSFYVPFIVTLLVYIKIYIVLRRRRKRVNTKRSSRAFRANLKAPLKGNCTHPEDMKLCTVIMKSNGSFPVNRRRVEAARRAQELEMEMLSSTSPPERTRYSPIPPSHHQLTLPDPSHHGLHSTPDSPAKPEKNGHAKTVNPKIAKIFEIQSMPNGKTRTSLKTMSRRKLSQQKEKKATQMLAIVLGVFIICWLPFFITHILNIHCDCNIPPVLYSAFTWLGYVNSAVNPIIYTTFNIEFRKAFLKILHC

Row | Structure (SMILES) | Ki [1] | Selectivity [2] | Ki [3] | further results
1 | O=C1c2ccccc2C(=O)N1CCCCN1CCN(c2ccc([N+](=O)[O-])cc2)CC1 | 378 nM | 0.4 | 1000 nM | –
2 | COc1ccccc1N1CCN(CCCCNC(=O)CCCc2ccccc2)CC1 | 84 nM | 7 | – | –
3 | COc1ccc(OC)c(N2CCN(CCCCN3C(=O)c4ccccc4C3=O)CC2)c1 | 15 nM | 0.7 | 22 nM | –
4 | COc1ccccc1N1CCN(CCCCNC(=O)c2ccc(Cl)cc2)CC1 | 23 nM | 6 | 3.6 nM | –
5 | O=C1c2ccccc2C(=O)N1CCCCN1CCN(c2cccc3ccccc23)CC1 | 22 nM | 22 | – | –
6 | CC(=O)Nc1ccc(N2CCN(CCCCN3C(=O)c4ccccc4C3=O)CC2)cc1 | 10000 nM | – | 213 nM | –
7 | COc1ccccc1N1CCN(CCCCNC(=O)c2ccc([N+](=O)[O-])cc2)CC1 | 14 nM | 3 | 4.4 nM | –
8 | COc1ccccc1N1CCN(CCCCNC(=O)c2ccc(O)cc2)CC1 | 17 nM | 3 | 5.4 nM | –
9 | COc1ccccc1N1CCN(CCCCNC(=O)c2ccc(N)cc2)CC1 | 23 nM | 4 | 6.3 nM | –
10 | O=C1c2ccccc2C(=O)N1CCCCN1CCN(c2ccccc2[N+](=O)[O-])CC1 | 25 nM | 6 | 4 nM | –
11 | COc1ccccc1N1CCN(CCCCNC(=O)c2ccc(I)cc2)CC1 | 15 nM | 4 | 4 nM | –
12 | COc1ccccc1N1CCN(CCCCNC(=O)C23C[C@H]4C[C@@H](C2)C[C@@H](C3)C4)CC1 | 64 nM | – | 0.4 nM | Ki [4]: 34 nM; Ki [5]: 890 nM; Ki [6]: 225 nM; Ki [7]: > 1000 nM; Ki [8]: 1020 nM; Ki [9]: 2.7 nM
13 | O=C(NCCCCN1CCN(c2cccc3ccccc23)CC1)C12C[C@H]3C[C@@H](C1)C[C@@H](C2)C3 | 109 nM | 156 | 0.7 nM | –
14 | COc1ccccc1N1CCN(CCCCNC(=O)c2ccc(Cl)c(Cl)c2)CC1 | 21 nM | 11 | 2 nM | –
15 | COc1ccccc1N1CCN(CCCCNC(=O)C(C)(C)C)CC1 | 74 nM | 74 | 1 nM | –
16 | CCCCC(=O)NCCCCN1CCN(c2ccccc2OC)CC1 | 84 nM | 11 | 7.5 nM | –
